In ChEMBL document CHEMBL4011634 (J Med Chem, 2017):
Blank lines part the entries; values can stand above or below the compound they belong to.

How the values were obtained:
[1] = tested on: Rattus norvegicus; test: Drug metabolism in po or iv dosed bile-duct cannulated rat assessed as glutathione conjugation by HPLC-MS analysis; assay type: ADME, organism-based; settings: in vivo
[2] = tested on: Rattus norvegicus; test: (§1) Antiarthritic activity in MIA-induced osteoarthritis Lewis rat model assessed as decrease in aggrecan degradation products by measuring ARGNV levels in synovial fluid at 30 mg/kg, po bid starting on day 3 post MIA induction measured at 4 hrs post single oral dose on day 7 by ELISA relative to control; assay type: functional; parameters: scale not given: the % may be the effect or the level left
Summary of the method: (§2)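 Male Lewis rats aged 7-8 weeks received 3 mg freshly prepared MIA (sodium salt) in 0.9% saline intra-articularly into the right knee on day 0, with saline alone in the left knee. Inhibitor or vehicle (1% hydroxyethyl cellulose, 0.25% Tween 80, 0.05% antifoam) was given PO BID from day 3, with a single dose on day 7. Knees were saline-lavaged 4 h later, and aggrecan fragments were quantified by ELISA.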

[3] = molecular target: Macrophage metalloelastase (Homo sapiens, UniProt P39900); test: Inhibition of human MMP12 using Mca-PQGL-(3-[2, 4-dinitrophenyl]-L-2, 3-diaminopropionyl)-AR-OH as substrate after 2 to 4 hrs by fluorescence assay
[4] = molecular target: 72 kDa type IV collagenase (Homo sapiens, UniProt P08253); test: Inhibition of human MMP2 using Mca-PQGL-(3-[2, 4-dinitrophenyl]-L-2, 3-diaminopropionyl)-AR-OH as substrate after 2 to 4 hrs by fluorescence assay
[5] = molecular target: Collagenase 3 (Homo sapiens, UniProt P45452); test: Inhibition of human MMP13 using Mca-PQGL-(3-[2, 4-dinitrophenyl]-L-2, 3-diaminopropionyl)-AR-OH as substrate after 2 to 4 hrs by fluorescence assay
[6] = molecular target: Stromelysin-1 (Homo sapiens, UniProt P08254); test: Inhibition of human MMP3 using Mca-PQGL-(3-[2, 4-dinitrophenyl]-L-2, 3-diaminopropionyl)-AR-OH as substrate after 2 to 4 hrs by fluorescence assay
[7] = molecular target: Matrix metalloproteinase-14 (Homo sapiens, UniProt P50281); test: Inhibition of human MMP14 using Mca-PQGL-(3-[2, 4-dinitrophenyl]-L-2, 3-diaminopropionyl)-AR-OH as substrate after 2 to 4 hrs by fluorescence assay
[8] = molecular target: T1, A disintegrin and metalloproteinase with thrombospondin motifs 5 (Homo sapiens, UniProt Q9UNA0); test: Inhibition of human ADAMTS5 using VQTVTWPDMELPLPRNITEGEARGSVILTVKPIFEVSPSPLKG peptide as substrate after 3 hrs in the presence of 50% Lewis rat plasma by Alphascreen assay
T1 sequence (Q9UNA0 whole entry): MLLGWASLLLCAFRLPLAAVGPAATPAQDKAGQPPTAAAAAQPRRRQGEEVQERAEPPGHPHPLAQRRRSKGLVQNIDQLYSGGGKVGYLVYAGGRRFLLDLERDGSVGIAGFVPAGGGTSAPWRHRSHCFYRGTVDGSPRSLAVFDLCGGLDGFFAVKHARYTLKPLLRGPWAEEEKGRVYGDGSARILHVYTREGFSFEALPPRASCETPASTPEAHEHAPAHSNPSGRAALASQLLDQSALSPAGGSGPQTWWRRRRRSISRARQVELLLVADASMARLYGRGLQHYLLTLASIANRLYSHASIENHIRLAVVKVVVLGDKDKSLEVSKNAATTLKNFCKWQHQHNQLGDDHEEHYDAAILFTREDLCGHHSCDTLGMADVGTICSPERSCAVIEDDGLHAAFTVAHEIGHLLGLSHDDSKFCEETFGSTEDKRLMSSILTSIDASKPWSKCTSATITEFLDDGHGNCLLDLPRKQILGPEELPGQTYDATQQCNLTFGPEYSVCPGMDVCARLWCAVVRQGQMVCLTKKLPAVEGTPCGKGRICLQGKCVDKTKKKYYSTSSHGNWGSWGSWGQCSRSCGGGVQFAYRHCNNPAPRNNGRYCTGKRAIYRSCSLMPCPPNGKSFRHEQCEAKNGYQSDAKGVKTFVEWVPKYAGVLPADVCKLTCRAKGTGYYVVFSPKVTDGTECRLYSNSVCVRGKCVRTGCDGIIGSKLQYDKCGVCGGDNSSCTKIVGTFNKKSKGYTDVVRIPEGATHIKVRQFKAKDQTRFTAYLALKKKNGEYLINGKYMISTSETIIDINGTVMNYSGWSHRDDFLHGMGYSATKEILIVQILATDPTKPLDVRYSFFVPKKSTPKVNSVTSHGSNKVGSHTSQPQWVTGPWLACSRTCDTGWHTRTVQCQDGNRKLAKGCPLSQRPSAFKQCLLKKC

[9] = molecular target: T1, A disintegrin and metalloproteinase with thrombospondin motifs 5; test: Inhibition of human ADAMTS5 using VQTVTWPDMELPLPRNITEGEARGSVILTVKPIFEVSPSPLKG peptide as substrate after 3 hrs by Alphascreen assay
[10] = molecular target: T2, A disintegrin and metalloproteinase with thrombospondin motifs 4 (Homo sapiens, UniProt O75173); test: Inhibition of human ADAMTS4 using VQTVTWPDMELPLPRNITEGEARGSVILTVKPIFEVSPSPLKG peptide as substrate after 3 hrs by Alphascreen assay
T2 sequence (O75173 whole entry): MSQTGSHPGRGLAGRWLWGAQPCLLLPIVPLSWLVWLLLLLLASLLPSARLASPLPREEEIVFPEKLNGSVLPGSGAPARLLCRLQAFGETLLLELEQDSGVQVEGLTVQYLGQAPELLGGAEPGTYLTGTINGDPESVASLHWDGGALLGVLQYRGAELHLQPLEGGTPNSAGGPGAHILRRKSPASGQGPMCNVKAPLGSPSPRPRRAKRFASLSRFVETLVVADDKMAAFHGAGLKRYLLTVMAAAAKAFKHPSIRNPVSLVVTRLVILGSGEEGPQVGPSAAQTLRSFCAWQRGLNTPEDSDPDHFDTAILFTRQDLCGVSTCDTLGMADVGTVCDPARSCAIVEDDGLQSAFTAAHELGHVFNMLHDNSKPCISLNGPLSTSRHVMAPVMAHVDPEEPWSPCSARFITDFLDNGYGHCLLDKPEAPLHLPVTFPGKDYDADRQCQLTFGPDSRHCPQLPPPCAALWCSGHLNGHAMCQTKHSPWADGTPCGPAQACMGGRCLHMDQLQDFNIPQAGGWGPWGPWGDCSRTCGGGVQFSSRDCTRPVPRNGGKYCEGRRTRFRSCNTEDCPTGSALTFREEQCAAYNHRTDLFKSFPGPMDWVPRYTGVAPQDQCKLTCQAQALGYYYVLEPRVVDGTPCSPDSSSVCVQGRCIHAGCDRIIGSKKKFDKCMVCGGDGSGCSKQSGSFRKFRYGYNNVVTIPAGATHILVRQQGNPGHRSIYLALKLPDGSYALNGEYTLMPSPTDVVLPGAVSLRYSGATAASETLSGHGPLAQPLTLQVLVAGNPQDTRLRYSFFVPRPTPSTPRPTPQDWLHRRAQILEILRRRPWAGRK

[11] = Volume of distribution in rat at 1 mg/kg, iv; assay type: ADME, organism-based; settings: in vivo
[12] = tested on: Rattus norvegicus; test: as §1, with “10” for “30”; assay type: functional; parameters: scale not given: the % may be the effect or the level left; summary of the method: as §2
[13] = Cmax in rat at 1 mg/kg, iv; assay type: ADME, organism-based; parameters: dose 1 mg/kg, route intravenous; settings: in vivo
[14] = Plasma concentration in rat at 1 mg/kg, iv measured at 12 hrs post dose; assay type: ADME, organism-based
[15] = AUC (0 to 24 hrs) in rat at 1 mg/kg, iv; assay type: ADME, organism-based; parameters: time < 24 hr, dose 1 mg/kg, route intravenous; settings: in vivo
Summary of the method: (§3)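 Rat plasma pharmacokinetics after IV dosing at 1 mg/kg or oral dosing at 10 mg/kg. Plasma concentrations were followed to 24 h.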

[16] = Cmax in rat at 10 mg/kg, po; assay type: ADME, organism-based; parameters: dose 10 mg/kg, route oral; settings: in vivo
[17] = Oral bioavailability in rat at 10 mg/kg; assay type: ADME, organism-based; settings: in vivo
[18] = Half life in rat at 1 mg/kg, iv; assay type: ADME, organism-based; settings: in vivo
[19] = Half life in rat at 10 mg/kg, po; assay type: ADME, organism-based; settings: in vivo
[20] = Clearance in rat at 1 mg/kg, iv; assay type: ADME, organism-based; settings: in vivo
[21] = Plasma concentration in rat at 10 mg/kg, po measured at 12 hrs post dose; assay type: ADME, organism-based
[22] = Tmax in rat at 10 mg/kg, po; assay type: ADME, organism-based; settings: in vivo
[23] = tested on: Rattus norvegicus; test: as §1, with “75” for “30”; assay type: functional; parameters: scale not given: the % may be the effect or the level left; summary of the method: as §2
[24] = AUC (0 to 24 hrs) in rat at 10 mg/kg, po; assay type: ADME, organism-based; parameters: dose 10 mg/kg, time < 24 hr, route oral; settings: in vivo; summary of the method: as §3

Macrophage metalloelastase, sequence (P39900 whole entry): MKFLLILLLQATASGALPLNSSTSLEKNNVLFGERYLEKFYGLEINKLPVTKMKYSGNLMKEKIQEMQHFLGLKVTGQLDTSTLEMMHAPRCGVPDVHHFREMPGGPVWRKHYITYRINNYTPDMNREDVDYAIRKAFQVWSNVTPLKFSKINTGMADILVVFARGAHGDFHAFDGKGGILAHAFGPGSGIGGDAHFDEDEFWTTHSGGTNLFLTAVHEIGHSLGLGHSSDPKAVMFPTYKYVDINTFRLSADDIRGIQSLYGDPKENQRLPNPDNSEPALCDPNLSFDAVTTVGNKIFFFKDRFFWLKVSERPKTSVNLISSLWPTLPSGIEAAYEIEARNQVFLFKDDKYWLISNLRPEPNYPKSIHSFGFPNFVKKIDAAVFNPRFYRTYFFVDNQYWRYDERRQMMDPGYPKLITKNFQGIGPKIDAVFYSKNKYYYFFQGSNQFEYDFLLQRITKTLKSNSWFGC
Stromelysin-1, sequence (P08254 whole entry): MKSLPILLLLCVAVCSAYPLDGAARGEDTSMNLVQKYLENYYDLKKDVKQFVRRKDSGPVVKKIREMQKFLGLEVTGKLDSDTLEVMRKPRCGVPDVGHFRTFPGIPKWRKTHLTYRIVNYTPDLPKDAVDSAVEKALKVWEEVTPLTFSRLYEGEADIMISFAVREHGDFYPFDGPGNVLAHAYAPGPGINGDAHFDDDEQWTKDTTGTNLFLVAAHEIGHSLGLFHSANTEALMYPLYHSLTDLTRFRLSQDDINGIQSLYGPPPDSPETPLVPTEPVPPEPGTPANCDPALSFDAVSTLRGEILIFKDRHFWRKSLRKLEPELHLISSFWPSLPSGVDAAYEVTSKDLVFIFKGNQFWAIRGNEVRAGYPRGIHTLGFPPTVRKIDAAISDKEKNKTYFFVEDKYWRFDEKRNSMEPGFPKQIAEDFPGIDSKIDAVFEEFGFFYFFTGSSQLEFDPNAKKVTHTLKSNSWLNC
72 kDa type IV collagenase, sequence (P08253 whole entry): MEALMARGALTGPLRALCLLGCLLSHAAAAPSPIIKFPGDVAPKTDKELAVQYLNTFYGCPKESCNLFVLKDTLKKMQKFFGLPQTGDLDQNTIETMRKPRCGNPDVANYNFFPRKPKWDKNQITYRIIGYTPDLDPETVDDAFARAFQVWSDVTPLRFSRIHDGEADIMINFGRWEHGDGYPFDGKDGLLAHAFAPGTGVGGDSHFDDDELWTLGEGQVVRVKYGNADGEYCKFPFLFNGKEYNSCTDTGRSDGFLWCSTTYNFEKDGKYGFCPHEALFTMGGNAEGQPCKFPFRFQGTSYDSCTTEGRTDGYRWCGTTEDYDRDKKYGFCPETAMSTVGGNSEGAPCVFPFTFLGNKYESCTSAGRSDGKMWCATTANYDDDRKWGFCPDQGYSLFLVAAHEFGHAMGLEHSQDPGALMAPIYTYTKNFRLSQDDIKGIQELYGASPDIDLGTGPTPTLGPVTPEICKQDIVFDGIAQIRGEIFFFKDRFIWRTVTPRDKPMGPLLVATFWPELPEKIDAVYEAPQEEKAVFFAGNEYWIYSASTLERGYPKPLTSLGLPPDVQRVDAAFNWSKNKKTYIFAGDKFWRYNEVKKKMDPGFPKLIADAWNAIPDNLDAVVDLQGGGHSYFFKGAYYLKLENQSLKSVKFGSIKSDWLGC

Drug metabolism [1]: Metabolite_Notdetected
IC50 [3]: < 1 nM
SMILES: C[C@@]1(O)CCCN(S(=O)(=O)c2ccc(OCc3ccc(F)cc3Cl)cc2)[C@H]1C(=O)NO
Activity [2]: 50%

IC50 [4]: 3000 nM
Drug metabolism [1]: Metabolite_Notdetected
SMILES: CC[C@H](Cc1ccc(C(F)(F)F)cc1)C(=O)NC[C@@]1(C2CC2)NC(=O)NC1=O

Drug metabolism [1]: Metabolite_Notdetected
SMILES: CC(C)(Cc1ccc(C(F)(F)F)cc1)C(=O)NC[C@@]1(C2CC2)NC(=O)NC1=O

Drug metabolism [1]: Metabolite_Notdetected
SMILES: C[C@H](Cc1ccc(C(F)(F)F)cc1)C(=O)NC[C@@]1(C2CC2)NC(=O)NC1=O

IC50 [4]: 280 nM
Drug metabolism [1]: Metabolite_Notdetected
IC50 [5]: 340 nM
IC50 [6]: 2000 nM
IC50 [3]: 7 nM
IC50 [7]: 1600 nM
SMILES: C[C@@H](Cc1ccc(C(F)(F)F)cc1)C(=O)NC[C@@]1(C2CC2)NC(=O)NC1=O

IC50 [4]: 310 nM
Drug metabolism [1]: Metabolite_Notdetected
IC50 [5]: 320 nM
IC50 [8]: 52 nM
IC50 [6]: 660 nM
IC50 [3]: 5 nM
IC50 [7]: 3400 nM
IC50 [9]: 5 nM
IC50 [10]: 4 nM
SMILES: O=C(CCc1ccc(C(F)(F)F)cc1)NC[C@@]1(C2CC2)NC(=O)NC1=O

Drug metabolism [1]: Metabolite_Notdetected
SMILES: CC(C)[C@H](Cc1ccc(C(F)(F)F)cc1)C(=O)NC[C@@]1(C2CC2)NC(=O)NC1=O

IC50 [3]: 9 nM
SMILES: O=C1NC(=O)[C@](CNC(=O)c2cc3cc(C(F)(F)F)ccc3o2)(C2CC2)N1

IC50 [3]: 70 nM
SMILES: C[C@]1(CNC(=O)COc2ccc(Cl)cc2)NC(=O)NC1=O

Vd [11]: 4.3 L/kg
Cmax [13]: 1600 nM
concentration at 12 h [14]: < 5 nM
AUC(0-t) at 24 h [15]: 1.3 µM·h
Drug metabolism [1]: Metabolite_Notdetected
Cmax [16]: 6600 nM
bioavailability [17]: 100%
half-life [18]: 1.5 h
half-life [19]: 2.6 h
clearance [20]: 33 mL/min/kg
IC50 [6]: > 100000 nM
concentration at 12 h [21]: 29 nM
Tmax [22]: 0.5 h
AUC(0-t) at 24 h [24]: 22 µM·h
SMILES: O=C1NC(=O)[C@](CNC(=O)[C@@H](Cc2ccc(C(F)(F)F)cc2)C2CC2)(C2CC2)N1
Activity [12]: 41%
Activity [2]: 52%
Activity [23]: 53%
